What was measured:
Type in all cases: functional
[1] = system: Histoplasma capsulatum; experiment: Antifungal activity against Histoplasma capsulatum Darling isolate 1106 at 10 ug/ml after 2 weeks (reference value: 25 mm); settings: Darling isolate 1106, 336 h, read-out: DIZ
[2] = system: Blastomyces dermatitidis; experiment: Antifungal activity against Blastomyces dermatitidis Gilchrist & Stokes isolate 1107 at 40 ug/ml after 1 week (reference value: 20 mm); settings: Gilchrist & Stokes isolate 1107, 168 h, read-out: DIZ
[3] = system: Blastomyces dermatitidis; experiment: Antifungal activity against Blastomyces dermatitidis Gilchrist & Stokes isolate 1107 at 60 ug/ml after 2 weeks (reference value: 35 mm); settings: Gilchrist & Stokes isolate 1107, 336 h, read-out: DIZ
Method in brief: (§1)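 Mycelial phase grown on Sabouraud dextrose agar at 25°C. Agar pH was set to 6 before the test solution was added and was 5.0-5.5 after. Test solutions contained HOAc and Me2SO, and solvent and blank controls were included. Each quadrant was center-inoculated with a 2 × 2 mm piece of a 2-week-old mycelial culture. Colony diameter was measured weekly for 3 weeks and reported as total increments (mm). Duplicates were run.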

[4] = system: Histoplasma capsulatum; experiment: Antifungal activity against Histoplasma capsulatum Darling isolate 1106 at 20 ug/ml after 2 weeks (reference value: 25 mm); settings: Darling isolate 1106, 336 h, read-out: DIZ
[5] = system: Blastomyces dermatitidis; experiment: Antifungal activity against Blastomyces dermatitidis Gilchrist & Stokes isolate 1099 at 100 ug/ml after 3 weeks (reference value: 34 mm); settings: Gilchrist & Stokes isolate 1099, 504 h, read-out: DIZ; method in brief: as §1
[6] = system: Blastomyces dermatitidis; experiment: Antifungal activity against Blastomyces dermatitidis Gilchrist & Stokes isolate 1107 at 40 ug/ml after 2 weeks (reference value: 35 mm); settings: Gilchrist & Stokes isolate 1107, 336 h, read-out: DIZ; method in brief: as §1
[7] = system: Histoplasma capsulatum; experiment: Antifungal activity against Histoplasma capsulatum Darling isolate 1106 at 100 ug/ml after 2 weeks (reference value: 25 mm); settings: Darling isolate 1106, 336 h, read-out: DIZ
[8] = system: Blastomyces dermatitidis; experiment: Antifungal activity against Blastomyces dermatitidis Gilchrist & Stokes isolate 1099 at 60 ug/ml after 1 week (reference value: 14 mm); settings: Gilchrist & Stokes isolate 1099, 168 h, read-out: DIZ
[9] = system: Histoplasma capsulatum; experiment: Antifungal activity against Histoplasma capsulatum Darling isolate 1106 at 10 ug/ml after 1 week (reference value: 14 mm); settings: Darling isolate 1106, 168 h, read-out: DIZ
[10] = system: Blastomyces dermatitidis; experiment: Antifungal activity against Blastomyces dermatitidis Gilchrist & Stokes isolate 1107 at 10 ug/ml after 3 weeks (reference value: 40 mm); settings: Gilchrist & Stokes isolate 1107, 504 h, read-out: DIZ; method in brief: as §1
[11] = system: Blastomyces dermatitidis; experiment: Antifungal activity against Blastomyces dermatitidis Gilchrist & Stokes isolate 1099 at 80 ug/ml after 3 weeks (reference value: 34 mm); settings: Gilchrist & Stokes isolate 1099, 504 h, read-out: DIZ; method in brief: as §1
[12] = system: Histoplasma capsulatum; experiment: Antifungal activity against Histoplasma capsulatum Darling isolate 1106 at 20 ug/ml after 1 week (reference value: 14 mm); settings: Darling isolate 1106, 168 h, read-out: DIZ
[13] = system: Histoplasma capsulatum; experiment: Antifungal activity against Histoplasma capsulatum Darling isolate 1098 at 100 ug/ml after 1 week (reference value: 12 mm); settings: Darling isolate 1098, 168 h, read-out: DIZ
[14] = system: Histoplasma capsulatum; experiment: Antifungal activity against Histoplasma capsulatum Darling isolate 1098 at 10 ug/ml after 1 week (reference value: 12 mm); settings: Darling isolate 1098, 168 h, read-out: DIZ
[15] = system: Histoplasma capsulatum; experiment: Antifungal activity against Histoplasma capsulatum Darling isolate 1106 at 40 ug/ml after 3 weeks (reference value: 31 mm); settings: Darling isolate 1106, 504 h, read-out: DIZ
[16] = system: Blastomyces dermatitidis; experiment: Antifungal activity against Blastomyces dermatitidis Gilchrist & Stokes isolate 1107 at 40 ug/ml after 3 weeks (reference value: 40 mm); settings: Gilchrist & Stokes isolate 1107, 504 h, read-out: DIZ; method in brief: as §1
[17] = system: Blastomyces dermatitidis; experiment: Antifungal activity against Blastomyces dermatitidis Gilchrist & Stokes isolate 1107 at 100 ug/ml after 1 week (reference value: 20 mm); settings: Gilchrist & Stokes isolate 1107, 168 h, read-out: DIZ
[18] = system: Histoplasma capsulatum; experiment: Antifungal activity against Histoplasma capsulatum Darling isolate 1098 at 100 ug/ml after 3 weeks (reference value: 28 mm); settings: Darling isolate 1098, 504 h, read-out: DIZ
[19] = system: Histoplasma capsulatum; experiment: Antifungal activity against Histoplasma capsulatum Darling isolate 1098 at 80 ug/ml after 3 weeks (reference value: 28 mm); settings: Darling isolate 1098, 504 h, read-out: DIZ
[20] = system: Blastomyces dermatitidis; experiment: Antifungal activity against Blastomyces dermatitidis Gilchrist & Stokes isolate 1099 at 10 ug/ml after 1 week (reference value: 14 mm); settings: Gilchrist & Stokes isolate 1099, 168 h, read-out: DIZ; method in brief: as §1
[21] = system: Blastomyces dermatitidis; experiment: Antifungal activity against Blastomyces dermatitidis Gilchrist & Stokes isolate 1099 at 60 ug/ml after 3 weeks (reference value: 34 mm); settings: Gilchrist & Stokes isolate 1099, 504 h, read-out: DIZ; method in brief: as §1
[22] = system: Histoplasma capsulatum; experiment: Antifungal activity against Histoplasma capsulatum Darling isolate 1106 at 100 ug/ml after 3 weeks (reference value: 31 mm); settings: Darling isolate 1106, 504 h, read-out: DIZ
[23] = system: Histoplasma capsulatum; experiment: Antifungal activity against Histoplasma capsulatum Darling isolate 1098 at 20 ug/ml after 1 week (reference value: 12 mm); settings: Darling isolate 1098, 168 h, read-out: DIZ
[24] = system: Blastomyces dermatitidis; experiment: Antifungal activity against Blastomyces dermatitidis Gilchrist & Stokes isolate 1107 at 20 ug/ml after 1 week (reference value: 20 mm); settings: Gilchrist & Stokes isolate 1107, 168 h, read-out: DIZ; method in brief: as §1
[25] = system: Blastomyces dermatitidis; experiment: Antifungal activity against Blastomyces dermatitidis Gilchrist & Stokes isolate 1107 at 100 ug/ml after 2 weeks (reference value: 35 mm); settings: Gilchrist & Stokes isolate 1107, 336 h, read-out: DIZ; method in brief: as §1
[26] = system: Blastomyces dermatitidis; experiment: Antifungal activity against Blastomyces dermatitidis Gilchrist & Stokes isolate 1099 at 100 ug/ml after 2 weeks (reference value: 27 mm); settings: Gilchrist & Stokes isolate 1099, 336 h, read-out: DIZ
[27] = system: Blastomyces dermatitidis; experiment: Antifungal activity against Blastomyces dermatitidis Gilchrist & Stokes isolate 1107 at 10 ug/ml after 2 weeks (reference value: 35 mm); settings: Gilchrist & Stokes isolate 1107, 336 h, read-out: DIZ; method in brief: as §1
[28] = system: Histoplasma capsulatum; experiment: Antifungal activity against Histoplasma capsulatum Darling isolate 1106 at 40 ug/ml after 2 weeks (reference value: 25 mm); settings: Darling isolate 1106, 336 h, read-out: DIZ
[29] = system: Blastomyces dermatitidis; experiment: Antifungal activity against Blastomyces dermatitidis Gilchrist & Stokes isolate 1099 at 80 ug/ml after 1 week (reference value: 14 mm); settings: Gilchrist & Stokes isolate 1099, 168 h, read-out: DIZ
[30] = system: Blastomyces dermatitidis; experiment: Antifungal activity against Blastomyces dermatitidis Gilchrist & Stokes isolate 1099 at 10 ug/ml after 3 weeks (reference value: 34 mm); settings: Gilchrist & Stokes isolate 1099, 504 h, read-out: DIZ; method in brief: as §1
[31] = system: Histoplasma capsulatum; experiment: Antifungal activity against Histoplasma capsulatum Darling isolate 1106 at 100 ug/ml after 1 week (reference value: 14 mm); settings: Darling isolate 1106, 168 h, read-out: DIZ
[32] = system: Blastomyces dermatitidis; experiment: Antifungal activity against Blastomyces dermatitidis Gilchrist & Stokes isolate 1107 at 80 ug/ml after 2 weeks (reference value: 35 mm); settings: Gilchrist & Stokes isolate 1107, 336 h, read-out: DIZ; method in brief: as §1
[33] = system: Blastomyces dermatitidis; experiment: Antifungal activity against Blastomyces dermatitidis Gilchrist & Stokes isolate 1099 at 60 ug/ml after 2 weeks (reference value: 27 mm); settings: Gilchrist & Stokes isolate 1099, 336 h, read-out: DIZ; method in brief: as §1
[34] = system: Blastomyces dermatitidis; experiment: Antifungal activity against Blastomyces dermatitidis Gilchrist & Stokes isolate 1107 at 80 ug/ml after 1 week (reference value: 20 mm); settings: Gilchrist & Stokes isolate 1107, 168 h, read-out: DIZ
[35] = system: Blastomyces dermatitidis; experiment: Antifungal activity against Blastomyces dermatitidis Gilchrist & Stokes isolate 1107 at 100 ug/ml after 3 weeks (reference value: 40 mm); settings: Gilchrist & Stokes isolate 1107, 504 h, read-out: DIZ; method in brief: as §1
[36] = system: Histoplasma capsulatum; experiment: Antifungal activity against Histoplasma capsulatum Darling isolate 1098 at 100 ug/ml after 2 weeks (reference value: 21 mm); settings: Darling isolate 1098, 336 h, read-out: DIZ
[37] = system: Blastomyces dermatitidis; experiment: Antifungal activity against Blastomyces dermatitidis Gilchrist & Stokes isolate 1107 at 60 ug/ml after 3 weeks (reference value: 40 mm); settings: Gilchrist & Stokes isolate 1107, 504 h, read-out: DIZ; method in brief: as §1
[38] = system: Histoplasma capsulatum; experiment: Antifungal activity against Histoplasma capsulatum Darling isolate 1106 at 60 ug/ml after 2 weeks (reference value: 25 mm); settings: Darling isolate 1106, 336 h, read-out: DIZ
[39] = system: Blastomyces dermatitidis; experiment: Antifungal activity against Blastomyces dermatitidis Gilchrist & Stokes isolate 1099 at 40 ug/ml after 3 weeks (reference value: 34 mm); settings: Gilchrist & Stokes isolate 1099, 504 h, read-out: DIZ; method in brief: as §1

Q: What does the source list for `CS[C@@]1(C)CC[C@@H]2CCCCN2C1O` (some centres undefined)?
A: zone of inhibition at 10 µg/mL [1]: 21 mm; zone of inhibition at 40 µg/mL [2]: 20 mm; zone of inhibition at 60 µg/mL [3]: 31 mm; zone of inhibition at 20 µg/mL [4]: 20 mm; zone of inhibition at 100 µg/mL [5]: 33 mm; zone of inhibition at 40 µg/mL [6]: 33 mm; zone of inhibition at 100 µg/mL [7]: 17 mm; zone of inhibition at 60 µg/mL [8]: 13 mm; zone of inhibition at 10 µg/mL [9]: 11 mm; zone of inhibition at 10 µg/mL [10]: 40 mm; zone of inhibition at 80 µg/mL [11]: 33 mm; zone of inhibition at 20 µg/mL [12]: 11 mm; zone of inhibition at 100 µg/mL [13]: 8 mm; zone of inhibition at 10 µg/mL [14]: 11 mm; zone of inhibition at 40 µg/mL [15]: 28 mm; zone of inhibition at 40 µg/mL [16]: 40 mm; zone of inhibition at 100 µg/mL [17]: 16 mm; zone of inhibition at 100 µg/mL [18]: 30 mm; zone of inhibition at 80 µg/mL [19]: 30 mm; zone of inhibition at 10 µg/mL [20]: 16 mm; zone of inhibition at 60 µg/mL [21]: 32 mm; zone of inhibition at 100 µg/mL [22]: 26 mm; zone of inhibition at 20 µg/mL [23]: 10 mm; zone of inhibition at 20 µg/mL [24]: 21 mm; zone of inhibition at 100 µg/mL [25]: 31 mm; zone of inhibition at 100 µg/mL [26]: 25 mm; zone of inhibition at 10 µg/mL [27]: 33 mm; zone of inhibition at 40 µg/mL [28]: 21 mm; zone of inhibition at 80 µg/mL [29]: 13 mm; zone of inhibition at 10 µg/mL [30]: 38 mm; zone of inhibition at 100 µg/mL [31]: 9 mm; zone of inhibition at 80 µg/mL [32]: 29 mm; zone of inhibition at 60 µg/mL [33]: 25 mm; zone of inhibition at 80 µg/mL [34]: 18 mm; zone of inhibition at 100 µg/mL [35]: 40 mm; zone of inhibition at 100 µg/mL [36]: 15 mm; zone of inhibition at 60 µg/mL [37]: 40 mm; zone of inhibition at 60 µg/mL [38]: 19 mm; zone of inhibition at 40 µg/mL [39]: 34 mm

Reference: ChEMBL document CHEMBL3272198, “Preparation and in vitro antifungal activities of some quinolizidine derived hemiaminals and beta-tert-amino sulfides” (1976)
